Assay results published in publication PMC3689578 (Integrative biology : quantitative biosciences from nano to …, 2012).
Read-outs that look alike come from different tables or passages of the source.

Columns and labels:
Active thrombin in serum [1] = target: T1, Active thrombin in serum (Mus musculus, UniProt P19221); test: biochemical; conditions: read-out: inhibition of DPRSFL–ACPP proteolysis by serum
thrombin [2] = target: T2, thrombin (Homo sapiens, UniProt P00734); test: Enzyme cleavage by purified thrombin; type: biochemical
human atheromas = test: Ex vivo incubation of human carotid endarterectomy specimens
Procedure, shortened: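 Fresh carotid endarterectomy specimens from five patients, held on ice, embedded in 0.5% agarose, cut into 2 mm slices. Slices from the same specimen incubated 1 h in 10 μmol L−1 Cy5-labelled cleavable or control probe; two sections also with 110 or 220 μmol L−1 argatroban. Fluorescence measured on cryosections, background-subtracted. Slices homogenised in SDS sample buffer, centrifuged, supernatant run on gel. Paired t-test.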

thrombin [3] = target: T2, thrombin; test: Determination of kcat/Km with thrombin; type: biochemical
Procedure, shortened: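 Thrombin at 50 nmol L−1 with seven substrate concentrations from 1 to 30 μmol L−1, sampled at 5, 15, 30 and 60 min. Reactions stopped with SDS sample buffer and run on tricine gels. Percent cleavage = (lower band − background)/(lower + upper band − 2×background), uncleaved-substrate value subtracted. Percent × starting concentration gives product. Velocity is the slope of the linear product-versus-time segment. Km and kcat come from the Lineweaver–Burke intercept and slope.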

factor VIIa = target: T3, factor VIIa (Homo sapiens, UniProt P08709); test: Enzyme cleavage by factor VIIa; type: biochemical; conditions: 5 μmol L^−1 peptide, 50 nmol L^−1 enzyme
T3 sequence (P08709 213-466 limits assumed): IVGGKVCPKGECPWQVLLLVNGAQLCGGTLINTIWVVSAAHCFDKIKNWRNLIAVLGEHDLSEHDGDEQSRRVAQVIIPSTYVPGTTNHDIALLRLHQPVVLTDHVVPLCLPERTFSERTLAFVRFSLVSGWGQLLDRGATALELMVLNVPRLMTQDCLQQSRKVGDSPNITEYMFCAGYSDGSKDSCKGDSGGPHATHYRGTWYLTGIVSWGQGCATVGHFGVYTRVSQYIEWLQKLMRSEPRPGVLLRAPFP
T3 sequence (P08709 61-212 limits assumed): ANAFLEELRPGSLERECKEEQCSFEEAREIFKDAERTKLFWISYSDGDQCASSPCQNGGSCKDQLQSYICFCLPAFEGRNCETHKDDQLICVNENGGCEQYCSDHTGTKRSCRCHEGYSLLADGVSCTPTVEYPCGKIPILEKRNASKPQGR

[4] = tested on: clots at the end of the amputated tail tips; test: In vivo clot imaging after tail amputation; design: species or system wildtype FVB mice; conditions: 10 nanomoles iv, 24 hours, p = 0.045
Procedure, shortened: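 Wildtype FVB mouse tails clipped 2.5 mm from the tip. 20 min later, 10 nanomoles cleavable or control probe given i.v. At 24 h, under ketamine/midazolam (80, 5 mg kg−1), tail-tip clots imaged by fluorescence dissecting microscope (ex 620/60, em 700/75). Intensity quantified from images.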

cathepsin G = target: T4, cathepsin G (Homo sapiens, UniProt P08311); test: Enzyme cleavage by cathepsin G; type: biochemical; conditions: 5 μmol L^−1 peptide, 50 nmol L^−1 enzyme
T4 sequence (P08311 21-255): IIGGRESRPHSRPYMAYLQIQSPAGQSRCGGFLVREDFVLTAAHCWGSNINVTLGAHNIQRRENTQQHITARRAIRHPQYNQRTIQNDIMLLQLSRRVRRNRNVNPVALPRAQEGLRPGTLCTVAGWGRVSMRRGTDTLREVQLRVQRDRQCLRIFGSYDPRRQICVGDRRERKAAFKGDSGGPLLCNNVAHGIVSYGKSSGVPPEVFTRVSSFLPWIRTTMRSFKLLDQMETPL

factor XIIa = target: T5, factor XIIa (Homo sapiens, UniProt P00748); test: Enzyme cleavage by factor XIIa; type: biochemical; conditions: 5 μmol L^−1 peptide, 50 nmol L^−1 enzyme
T5 sequence (P00748 373-615 limits assumed): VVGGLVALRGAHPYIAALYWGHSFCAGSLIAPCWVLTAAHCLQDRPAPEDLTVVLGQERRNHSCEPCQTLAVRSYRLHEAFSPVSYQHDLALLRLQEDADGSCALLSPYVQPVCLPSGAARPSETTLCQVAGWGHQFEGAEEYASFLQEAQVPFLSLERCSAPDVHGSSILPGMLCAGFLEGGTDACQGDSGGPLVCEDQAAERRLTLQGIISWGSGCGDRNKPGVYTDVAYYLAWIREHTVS

atherosclerotic plaques [5] = test: Distribution of fluorescence within sectioned plaques; type: in vivo, LDLR−/− mice; conditions: 15 plaques, n = 5 mice, p = 0.023 paired t-test
factor XIa = factor XIa (Homo sapiens, UniProt P03951); test: Enzyme cleavage by factor XIa; type: biochemical; conditions: 5 μmol L^−1 peptide, 50 nmol L^−1 enzyme
[6] = target: activated protein C (APC) (Homo sapiens, UniProt P04070); test: Enzyme cleavage by activated protein C; type: biochemical; conditions: 5 μmol L^−1 peptide, 50 nmol L^−1 enzyme
plasmin = plasmin (Homo sapiens, UniProt P00747); test: Enzyme cleavage by plasmin; type: biochemical; conditions: 5 μmol L^−1 peptide, 50 nmol L^−1 enzyme
factor Xa = factor Xa (Bos taurus, UniProt P00743); test: Enzyme cleavage by factor Xa; type: biochemical; conditions: 5 μmol L^−1 peptide, 50 nmol L^−1 enzyme
chymotrypsin = test: Enzyme cleavage by chymotrypsin; type: biochemical; conditions: 5 μmol L^−1 peptide, 50 nmol L^−1 enzyme
atherosclerotic plaques [7] = test: Imaging of carotid plaques after co-injection of two probes; type: in vivo, LDLR−/− mice; conditions: rhodamine-labelled DPRSFL–ACPP, two animals
Procedure, shortened: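 LDLR−/− mice (C57BL/6 background) fed 0.5% cholesterol diet for 1–2 years, given rhodamine-labelled test probe plus Cy5-labelled MMP-cleavable probe intravenously. At 6 h, under anaesthesia, the carotid was exposed and imaged by fluorescence dissecting microscope. Carotid bifurcation and aortic arch imaged postmortem (rhodamine ex 560/25, em 607/36; Cy5 ex 620/60, em 700/75). Tissue then frozen for histology.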

atherosclerotic plaques [8] = test: Aorta and plaque fluorescence sorted by histologic group; type: in vivo, mice
neutrophil elastase = target: T6, neutrophil elastase (Homo sapiens, UniProt P08246); test: Enzyme cleavage by neutrophil elastase; type: biochemical; conditions: 5 μmol L^−1 peptide, 50 nmol L^−1 enzyme
T6 sequence (P08246 30-267): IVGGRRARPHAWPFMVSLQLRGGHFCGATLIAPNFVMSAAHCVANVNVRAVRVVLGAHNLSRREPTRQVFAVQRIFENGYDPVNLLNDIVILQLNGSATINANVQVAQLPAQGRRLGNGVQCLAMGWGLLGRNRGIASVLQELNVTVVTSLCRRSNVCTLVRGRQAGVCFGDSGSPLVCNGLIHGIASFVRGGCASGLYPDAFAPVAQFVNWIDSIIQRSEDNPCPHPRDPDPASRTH

[9] = design: species or system mice; conditions: mouse, in vivo, iv
Active thrombin in serum [10] = target: T1, Active thrombin in serum
trypsin = test: Enzyme cleavage by trypsin; type: biochemical; conditions: 5 μmol L^−1 peptide, 50 nmol L^−1 enzyme
thrombin [11] = target: T2, thrombin; conditions: thrombin activity on native receptor; cited from earlier work
[12] = 50 nmol L^−1 thrombin, 1 to 30 μmol L^−1 peptide, 5-60 min, gel read-out

Sequence of factor Xa (P00743 234-492 limits assumed): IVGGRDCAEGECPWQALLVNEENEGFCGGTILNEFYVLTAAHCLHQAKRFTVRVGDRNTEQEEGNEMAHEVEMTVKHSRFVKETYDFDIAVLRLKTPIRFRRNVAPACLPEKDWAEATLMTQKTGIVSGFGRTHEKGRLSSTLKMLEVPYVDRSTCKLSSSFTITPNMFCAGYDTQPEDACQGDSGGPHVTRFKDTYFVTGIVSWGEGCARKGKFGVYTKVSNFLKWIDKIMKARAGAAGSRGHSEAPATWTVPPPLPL
Sequence of factor Xa (P00743 41-180 limits assumed): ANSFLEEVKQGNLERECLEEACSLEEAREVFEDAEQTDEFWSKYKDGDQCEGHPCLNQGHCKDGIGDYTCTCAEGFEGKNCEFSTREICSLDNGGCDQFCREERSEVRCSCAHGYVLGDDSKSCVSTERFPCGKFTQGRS
Sequence of activated protein C (APC) (P04070 212-461 limits assumed): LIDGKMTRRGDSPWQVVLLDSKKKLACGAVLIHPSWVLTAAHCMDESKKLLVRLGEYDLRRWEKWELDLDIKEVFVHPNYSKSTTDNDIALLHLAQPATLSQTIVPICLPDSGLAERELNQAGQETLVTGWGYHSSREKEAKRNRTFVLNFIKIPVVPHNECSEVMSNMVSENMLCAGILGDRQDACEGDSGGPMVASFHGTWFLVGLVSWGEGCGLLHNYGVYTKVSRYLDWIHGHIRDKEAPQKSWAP
Sequence of activated protein C (APC) (P04070 43-197 limits assumed): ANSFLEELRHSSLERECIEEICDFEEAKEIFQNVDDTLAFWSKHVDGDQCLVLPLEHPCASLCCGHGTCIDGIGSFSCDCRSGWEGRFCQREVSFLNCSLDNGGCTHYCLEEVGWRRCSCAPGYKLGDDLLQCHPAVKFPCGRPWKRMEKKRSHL
Sequence of plasmin (P00747 581-810 limits assumed, species assumed): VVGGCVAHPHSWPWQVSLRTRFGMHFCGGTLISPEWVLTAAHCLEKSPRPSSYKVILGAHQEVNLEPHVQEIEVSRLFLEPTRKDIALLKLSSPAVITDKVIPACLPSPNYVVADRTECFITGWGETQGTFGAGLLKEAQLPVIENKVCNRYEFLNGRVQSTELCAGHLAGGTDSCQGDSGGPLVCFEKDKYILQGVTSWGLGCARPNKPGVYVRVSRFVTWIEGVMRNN
Sequence of plasmin (P00747 97-580 limits assumed, species assumed): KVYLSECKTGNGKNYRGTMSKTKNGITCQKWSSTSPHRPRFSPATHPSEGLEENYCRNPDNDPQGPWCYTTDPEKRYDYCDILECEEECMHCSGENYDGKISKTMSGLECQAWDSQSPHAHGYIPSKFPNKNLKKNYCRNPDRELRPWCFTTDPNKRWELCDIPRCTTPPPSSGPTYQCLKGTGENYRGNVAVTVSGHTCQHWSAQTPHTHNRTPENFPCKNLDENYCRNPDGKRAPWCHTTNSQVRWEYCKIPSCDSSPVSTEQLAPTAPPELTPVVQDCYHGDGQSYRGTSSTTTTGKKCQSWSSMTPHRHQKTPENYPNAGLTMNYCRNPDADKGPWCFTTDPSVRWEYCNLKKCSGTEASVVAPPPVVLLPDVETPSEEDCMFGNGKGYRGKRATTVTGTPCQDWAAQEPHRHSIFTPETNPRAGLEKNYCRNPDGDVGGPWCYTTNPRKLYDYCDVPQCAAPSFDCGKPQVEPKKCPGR
Sequence of factor XIa (P03951 388-625 limits assumed): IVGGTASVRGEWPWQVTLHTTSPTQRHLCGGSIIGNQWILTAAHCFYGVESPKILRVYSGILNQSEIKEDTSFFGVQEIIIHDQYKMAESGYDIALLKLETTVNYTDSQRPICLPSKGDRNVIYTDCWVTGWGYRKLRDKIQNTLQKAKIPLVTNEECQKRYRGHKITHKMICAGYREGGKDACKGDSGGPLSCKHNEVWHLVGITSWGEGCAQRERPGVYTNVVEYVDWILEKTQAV
Sequence of factor XIa (P03951 19-387 limits assumed): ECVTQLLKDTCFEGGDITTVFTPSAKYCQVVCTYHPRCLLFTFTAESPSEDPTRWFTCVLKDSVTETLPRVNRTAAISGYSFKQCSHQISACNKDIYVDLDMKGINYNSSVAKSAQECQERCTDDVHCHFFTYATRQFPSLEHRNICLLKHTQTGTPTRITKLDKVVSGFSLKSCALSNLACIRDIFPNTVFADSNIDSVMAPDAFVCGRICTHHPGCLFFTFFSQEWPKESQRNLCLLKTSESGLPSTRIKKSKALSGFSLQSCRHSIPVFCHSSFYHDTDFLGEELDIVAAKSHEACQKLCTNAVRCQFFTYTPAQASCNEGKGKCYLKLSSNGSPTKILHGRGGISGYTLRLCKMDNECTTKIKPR

CC1CNc2c(cccc2S(=O)(=O)N[C@@H](CCCNC(=N)N)C(=O)N2CC[C@@H](C)C[C@@H]2C(=O)O)C1 (some centres unmarked) [argatroban, reference compound]
inhibition at 4 µg/mL (Active thrombin in serum [1]): > 90% | inhibition at 4 µg/mL (thrombin [2]; read-out: inhibition of DPRSFL–ACPP cleavage by thrombin): > 90% | reduction in fluorescence intensity relative to DPRSFL–ACPP alone (human atheromas; 110 or 220 μmol L^−1 argatroban, two atheroma specimens): 76.6 ± 13.4%

Suc-e8-O-DPRSFL-r9-c(Cy5 or rhodamine)-CONH2 [DPRSFL–ACPP]
Km (thrombin [3]; [12]): 15 µM | kcat (thrombin [3]; [12]): 0.3 s⁻¹ | kcat/Km (thrombin [3]; from kcat and Km): 21000 M⁻¹ s⁻¹ | cleavage by factor VIIa (factor VIIa): no cleavage | fold increase in clot fluorescence intensity compared to mPEG–ACPP [4]: 2.4 fold | cleavage by cathepsin G (cathepsin G): no cleavage | cleavage by factor XIIa (factor XIIa): no cleavage | uptake in hypocellular (DAPI poor) region versus cellular rich exterior (atherosclerotic plaques [5]): statistically greater | cleavage by factor XIa (factor XIa): no cleavage | cleavage by APC [6]: no cleavage | cleavage by plasmin (plasmin): able to cleave | cleavage by factor Xa (factor Xa): able to cleave | cleavage by chymotrypsin (chymotrypsin): able to cleave | uptake relative to co-injected Cy5–PLGLAG–ACPP within the same plaques (atherosclerotic plaques [7]): much higher | fluorescence intensity of individual plaques, Group 2 (atherosclerotic plaques [8]; n = 3, p = 0.007 vs Group 1): 43.7 ± 7.5 | whole aorta fluorescence per pixel, Group 2 (more advanced plaques) (atherosclerotic plaques [8]; n = 4, p = 0.02 vs Group 1): 24.4 ± 3.6 | fluorescence intensity of individual plaques, Group 1 (atherosclerotic plaques [8]; n = 11): 17.0 ± 9.3 | whole aorta fluorescence per pixel, Group 1 (less advanced plaques) (atherosclerotic plaques [8]; n=12): 7.8 ± 3.0 | cleavage by neutrophil elastase (neutrophil elastase): no cleavage | cleavage by purified thrombin (thrombin [2]; 5 μmol L^−1 peptide, 50 nM thrombin, 20 min, 37 °C, triplicate): efficiently cleaved | whole blood half-life [9]: 17 ± 5 min | cleavage by serum (Active thrombin in serum [10]): rapidly cleaved | greater cleavage product retained compared to control ACPP (human atheromas; freshly resected human atheromas bathed in probe): 63% | cleavage by human atheromas (gel electrophoresis of homogenates) (human atheromas; slices homogenized in SDS sample buffer after incubation): cleaved | cleavage by trypsin (trypsin): able to cleave

B1: native PAR-1 receptor: native proteinase activated receptor 1, thrombin substrate (protein, UniProt P25116 42-425, looked up)
Proteinase-activated receptor …: SFLLRNPNDKYEPFWEDEEKNESGLTEYRLVSINKSSPLQKQLPAFISEDASGYLTSSWLTLFVPSVYTGVFVVSLPLNIMAIVVFILKMKVKKPAVVYMLHLATADVLFVSVLPFKISYYFSGSDWQFGSELCRFVTAAFYCNMYASILLMTVISIDRFLAVVYPMQSLSWRTLGRASFTCLAIWALAIAGVVPLLLKEQTIQVPGLNITTCHDVLNETLLEGYYAYYFSAFSAVFFFVPLIISTVCYVSIIRCLSSSAVANRSKKSRALFLSAAVFCIFIICFGPTNVLLIAHYSFLSHTSTTEAAYFAYLLCVCVSSISCCIDPLIYYYASSECQRYVYSILCCKESSDPSSYNSSGQLMASKMDTCSSNLNNSIYKKLLT
kcat/Km (thrombin [11]): 7.6e+06 M⁻¹ s⁻¹
